Laboratory results: ChEMBL document CHEMBL5104115, “Design, synthesis of novel triptolide-glucose conjugates targeting glucose Transporter-1 and their selective antitumor effect” (Eur J Med Chem, 2022)
pIC50: −log10 of the molar value. Calls of active or inactive are those of the source. The rule behind the calls is not given here.

Assays:
NCI-H1975 = assay: Cytotoxicity against human NCI-H1975 cells incubated for 72 hrs by MTT assay; assay type: functional, cell-based; details: NCI-H1975, 72 h
In short: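 Cells seeded at 4000/well, incubated overnight, then exposed to a range of concentrations, or DMSO vehicle, for 72 h. MTT (5 mg/mL solution) added for 4 h and formazan dissolved in DMSO. Absorbance read at 570 nm, and IC50 derived from the curves. Tumor lines were grown in RPMI 1640; HUVEC, HaCaT and LO2 were grown in DMEM, each with 10% FBS at 37 °C and 5% CO2.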

[1] = Stability in mouse serum assessed as unchanged fraction measured after 72 hrs by HPLC analysis relative to control; assay type: ADME, cell-free; details: read-out: Stability
In short: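 15 µM test agent incubated with human or mouse serum at 37 °C for 0, 0.5, 1, 8, 12, 18, 60 and 72 h. Samples stored at −80 °C, protein precipitated with 200 µL methanol, vortexed and sonicated 5 min. Intact agent and released triptolide measured by HPLC at 220 nm, in duplicate.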

[2] = Stability in mouse serum measured after 8 hrs by HPLC analysis; assay type: ADME, cell-free
NCI-H460 [3] = assay: Induction of apoptosis in human NCI-H460 cells assessed as early apoptotic cells at 20 uM measured after 48 hrs by Annexin V-FITC/PI staining method (reference value: 3.26%); assay type: functional
NCI-H460 [4] = assay: Induction of ROS accumulation in human NCI-H460 cells measured upto 20 uM after 42 to 48 hrs by DCFH-DA staining based flow cytometric analysis; assay type: functional, cell-based; details: time 42-48 hrs
In short: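 NCI-H460 cells exposed 42 h or 48 h. Cells suspended in 1% BSA DPBS, loaded with DCFH-DA (0.2 µL of 10 mM stock per 200 µL) for 30 min in the dark, washed, analyzed by flow cytometry. DCF fluorescence expressed as percentage relative to untreated control from histograms, ≥3 replicates.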

- remaining at 72 h [1]: 66%
- Stability [2]: Stable
Compound: CC(C)[C@]12O[C@H]1[C@@H]1O[C@]13[C@]1(O[C@H]1C[C@H]1C4=C(CC[C@@]13C)C(=O)OC4)[C@@H]2OC(=O)CCC(=O)O[C@H]1C(O)O[C@H](CO)[C@@H](O)[C@@H]1O (stereo not given in full)
- pIC50 (NCI-H1975): 5.69
- Activity (NCI-H460 [3]): 35.1%
- Activity (NCI-H460 [4]): Active
